# Test results published in ChEMBL document CHEMBL4680176, “Identification of DOT1L inhibitors by structure-based virtual screening adapted from a nucleoside-focused library” (Eur J Med Chem, 2020).
# Activity calls are given as the source filed them. The rule behind the calls is not given here.
# Assays:
# [1] = system: Bone marrow cell; experiment: Induction of cell differentiation in mouse bone marrow cells transformed with MLL-AF9 assessed as change in morphology incubated for 6 days by Wright-Giemsa staining based inverted microscopy; format: functional; conditions: dose 1-30 µM, time 6.0 day
# Procedure, shortened: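 Cells taken on day 6 of the proliferation culture (MLL-AF9 murine line, IMDM + 15% FBS + IL-3, re-dosed at each split, 0.3% DMSO). Cytospun onto slides, Wright-Giemsa stained, and imaged under bright field on an inverted microscope to assess morphology.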
# [2] = Aqueous solubility of compound; format: physicochemical
# [3] = biological target: T1, Protein arginine N-methyltransferase 7 (Homo sapiens, UniProt Q9NVM4); experiment: Inhibition of recombinant human PRMT7 using GST-GAR as substrate by hotspot assay
# T1 sequence (Q9NVM4 whole entry): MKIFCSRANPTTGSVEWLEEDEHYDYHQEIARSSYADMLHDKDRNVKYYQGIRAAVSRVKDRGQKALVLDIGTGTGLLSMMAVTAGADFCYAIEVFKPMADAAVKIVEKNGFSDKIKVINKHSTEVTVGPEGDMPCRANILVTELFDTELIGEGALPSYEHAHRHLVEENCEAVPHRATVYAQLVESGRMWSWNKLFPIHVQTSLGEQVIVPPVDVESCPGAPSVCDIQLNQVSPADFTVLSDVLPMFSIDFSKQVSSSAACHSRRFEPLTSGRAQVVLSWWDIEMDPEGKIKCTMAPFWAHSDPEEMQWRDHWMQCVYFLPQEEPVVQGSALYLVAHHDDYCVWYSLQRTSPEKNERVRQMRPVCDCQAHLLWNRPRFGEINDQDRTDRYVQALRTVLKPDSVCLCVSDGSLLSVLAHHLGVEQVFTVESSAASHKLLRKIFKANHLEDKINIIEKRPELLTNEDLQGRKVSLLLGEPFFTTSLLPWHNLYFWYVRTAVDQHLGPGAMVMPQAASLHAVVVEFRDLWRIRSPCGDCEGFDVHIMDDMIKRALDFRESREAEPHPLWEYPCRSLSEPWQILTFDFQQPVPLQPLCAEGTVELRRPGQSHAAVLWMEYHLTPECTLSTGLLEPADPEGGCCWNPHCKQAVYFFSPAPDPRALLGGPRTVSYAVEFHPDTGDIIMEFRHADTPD
# [4] = biological target: T2, Histone H3 methyltransferase DOT1 variant d (Mus musculus) (UniProt Q679P4); experiment: Inhibition of DOT1L in mouse bone marrow cell transformed with MLL-AF9 cells assessed as reduction in H3K79 methylation measured after 6 days by Western blot analysis; format: cell-based; conditions: time 6.0 day
# T2 sequence (whole entry): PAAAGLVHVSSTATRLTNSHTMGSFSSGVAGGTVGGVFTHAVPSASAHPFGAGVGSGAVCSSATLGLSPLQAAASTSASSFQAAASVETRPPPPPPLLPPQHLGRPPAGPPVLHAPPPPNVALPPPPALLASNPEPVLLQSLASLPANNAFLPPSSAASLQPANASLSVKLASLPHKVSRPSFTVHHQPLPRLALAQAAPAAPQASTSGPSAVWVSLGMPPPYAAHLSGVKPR
# [5] = biological target: DNA (cytosine-5)-methyltransferase 1 (Homo sapiens, UniProt P26358); experiment: Inhibition of recombinant human DNMT1 using poly(dl-dC) as substrate by hotspot assay; conditions: read-out: IC50
# Sequence of DNA (cytosine-5)-methyltransferase 1 (P26358 whole entry): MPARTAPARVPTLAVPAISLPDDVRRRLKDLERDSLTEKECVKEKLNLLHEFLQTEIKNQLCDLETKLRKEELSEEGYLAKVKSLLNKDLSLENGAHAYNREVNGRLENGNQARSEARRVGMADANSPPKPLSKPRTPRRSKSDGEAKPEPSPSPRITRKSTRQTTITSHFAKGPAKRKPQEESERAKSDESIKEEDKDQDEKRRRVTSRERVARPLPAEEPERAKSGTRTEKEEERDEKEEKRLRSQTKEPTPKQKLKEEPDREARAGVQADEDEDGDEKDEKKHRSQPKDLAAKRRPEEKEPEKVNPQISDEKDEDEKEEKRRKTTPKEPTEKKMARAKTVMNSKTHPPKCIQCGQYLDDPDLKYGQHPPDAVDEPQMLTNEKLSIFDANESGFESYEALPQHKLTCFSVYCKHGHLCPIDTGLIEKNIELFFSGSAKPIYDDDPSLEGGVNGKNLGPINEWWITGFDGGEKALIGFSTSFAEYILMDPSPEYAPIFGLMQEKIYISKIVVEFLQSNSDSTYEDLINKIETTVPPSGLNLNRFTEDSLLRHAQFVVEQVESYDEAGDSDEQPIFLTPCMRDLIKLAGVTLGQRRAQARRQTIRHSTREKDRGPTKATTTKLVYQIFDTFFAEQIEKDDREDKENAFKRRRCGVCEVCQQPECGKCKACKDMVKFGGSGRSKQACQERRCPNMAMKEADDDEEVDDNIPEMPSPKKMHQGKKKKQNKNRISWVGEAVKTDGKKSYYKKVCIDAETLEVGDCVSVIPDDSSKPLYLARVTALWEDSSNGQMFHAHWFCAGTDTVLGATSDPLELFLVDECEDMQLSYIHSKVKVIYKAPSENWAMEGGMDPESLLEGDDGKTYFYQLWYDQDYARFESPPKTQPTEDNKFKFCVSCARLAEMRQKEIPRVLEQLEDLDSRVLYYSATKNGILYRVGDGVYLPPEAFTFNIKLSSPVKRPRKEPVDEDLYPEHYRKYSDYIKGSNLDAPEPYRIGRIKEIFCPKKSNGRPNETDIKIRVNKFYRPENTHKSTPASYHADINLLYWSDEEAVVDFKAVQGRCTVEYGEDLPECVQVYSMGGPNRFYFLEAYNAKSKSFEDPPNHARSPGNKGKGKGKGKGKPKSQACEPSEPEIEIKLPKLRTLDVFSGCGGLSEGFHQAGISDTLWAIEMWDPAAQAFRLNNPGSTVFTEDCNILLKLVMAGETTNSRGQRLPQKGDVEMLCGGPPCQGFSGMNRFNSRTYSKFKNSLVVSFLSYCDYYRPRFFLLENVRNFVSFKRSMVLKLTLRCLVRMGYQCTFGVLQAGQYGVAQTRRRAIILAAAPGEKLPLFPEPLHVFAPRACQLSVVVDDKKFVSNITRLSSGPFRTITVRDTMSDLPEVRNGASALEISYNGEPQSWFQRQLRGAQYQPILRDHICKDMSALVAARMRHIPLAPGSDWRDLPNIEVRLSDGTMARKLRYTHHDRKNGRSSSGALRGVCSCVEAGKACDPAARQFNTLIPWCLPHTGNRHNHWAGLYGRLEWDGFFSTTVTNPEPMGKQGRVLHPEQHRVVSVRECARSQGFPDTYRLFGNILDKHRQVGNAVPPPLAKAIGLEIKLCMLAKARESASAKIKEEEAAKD
# [6] = biological target: T2, Histone H3 methyltransferase DOT1 variant d (Mus musculus); experiment: Inhibition of DOT1L in mouse bone marrow cell transformed with MLL-AF9 cells assessed as reduction in H3K4me3 methylation at 1 to 30 uM measured after 6 days by Western blot analysis; format: cell-based; conditions: dose 1-30 µM, time 6.0 day
# [7] = system: Bone marrow cell; experiment: Antiproliferative activity against mouse bone marrow cell transformed with E2A-HLF assessed as reduction in cell growth at 1 to 30 uM measured after 15 days by hemocytometry; format: functional, cell-based; conditions: dose 1-30 µM, time 15.0 day
smiles,measurement,setting,value
CC(C)(C)c1ccc(NC(=O)c2ncn(CC(=O)NCCn3ccc4c(N)ncnc43)n2)cc1,Activity,[1],Dose-dependent effect
same,solubility,[2],687 µM
same,IC50,[3],Not Active
same,inhibition,[4],Dose-dependent effect
same,IC50,[5],248 µM
same,inhibition,[6],inactive
same,inhibition,[7],inactive
